“Also recorded” adds a separate entry of the source.
Columns and labels:
[1] = test system: high-fat diet-fed/streptozotocin (HFD/STZ) induced T2DM male albino mice; test: Acute hypoglycemic activity, intraperitoneal glucose tolerance test; type: in vivo; settings: IPGTT, diabetic mice, mean ±SD; for Blood glucose level (1 h): single dose 10 mg kg^−1, 1 h; for Blood glucose level (2 h): single dose 10 mg kg^−1, 2 h; for Blood glucose level (3 h): single dose 10 mg kg^−1, 3 h; for Blood glucose level (6 h): single dose 10 mg kg^−1, 6 h
Summary of the method: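 Diabetic male albino mice (high-fat diet-fed/streptozotocin-induced T2DM) received a single 10 mg kg−1 dose of test compound; the IPGTT was then run. Blood glucose (mg dl−1) was read at 1, 2, 3 and 6 h. The groups were normal control, untreated STZ-diabetic control and treated animals, with n = 4 per group. Values are mean ±SD.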

DPP-4 = DPP-4 (Homo sapiens, UniProt P27487); test: biochemical; type: biochemical; settings: for DPP-4 suppression activity (in words): human recombinant DPP-4; for IC50: Experimental PIC50, pIC50 = −log IC50, QSAR training set
Sequence of DPP-4 (P27487 whole entry): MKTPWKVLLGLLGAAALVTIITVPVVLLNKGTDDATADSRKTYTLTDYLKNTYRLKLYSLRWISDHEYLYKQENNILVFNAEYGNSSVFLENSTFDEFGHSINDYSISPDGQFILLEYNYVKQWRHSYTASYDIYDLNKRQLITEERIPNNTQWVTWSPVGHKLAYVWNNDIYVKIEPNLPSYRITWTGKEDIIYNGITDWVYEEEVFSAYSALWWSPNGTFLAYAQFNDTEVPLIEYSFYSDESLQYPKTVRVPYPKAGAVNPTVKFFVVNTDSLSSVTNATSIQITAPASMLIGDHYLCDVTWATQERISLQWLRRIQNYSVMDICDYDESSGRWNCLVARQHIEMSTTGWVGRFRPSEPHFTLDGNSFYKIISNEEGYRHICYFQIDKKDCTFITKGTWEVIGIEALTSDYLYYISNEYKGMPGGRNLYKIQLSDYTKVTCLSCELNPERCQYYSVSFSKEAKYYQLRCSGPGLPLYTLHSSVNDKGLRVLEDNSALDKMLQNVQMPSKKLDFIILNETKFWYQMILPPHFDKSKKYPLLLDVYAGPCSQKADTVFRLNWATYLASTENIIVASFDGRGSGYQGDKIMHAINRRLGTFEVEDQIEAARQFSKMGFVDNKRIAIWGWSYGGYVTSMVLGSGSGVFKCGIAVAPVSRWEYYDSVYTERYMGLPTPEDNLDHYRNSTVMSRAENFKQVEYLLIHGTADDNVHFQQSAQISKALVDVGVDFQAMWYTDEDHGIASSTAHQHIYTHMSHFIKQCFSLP

DPP-8 = DPP-8 (Homo sapiens, UniProt Q6V1X1); test: In vitro DPP-8 selectivity assay, fluorescence-based; type: biochemical
Sequence of DPP-8 (Q6V1X1 whole entry): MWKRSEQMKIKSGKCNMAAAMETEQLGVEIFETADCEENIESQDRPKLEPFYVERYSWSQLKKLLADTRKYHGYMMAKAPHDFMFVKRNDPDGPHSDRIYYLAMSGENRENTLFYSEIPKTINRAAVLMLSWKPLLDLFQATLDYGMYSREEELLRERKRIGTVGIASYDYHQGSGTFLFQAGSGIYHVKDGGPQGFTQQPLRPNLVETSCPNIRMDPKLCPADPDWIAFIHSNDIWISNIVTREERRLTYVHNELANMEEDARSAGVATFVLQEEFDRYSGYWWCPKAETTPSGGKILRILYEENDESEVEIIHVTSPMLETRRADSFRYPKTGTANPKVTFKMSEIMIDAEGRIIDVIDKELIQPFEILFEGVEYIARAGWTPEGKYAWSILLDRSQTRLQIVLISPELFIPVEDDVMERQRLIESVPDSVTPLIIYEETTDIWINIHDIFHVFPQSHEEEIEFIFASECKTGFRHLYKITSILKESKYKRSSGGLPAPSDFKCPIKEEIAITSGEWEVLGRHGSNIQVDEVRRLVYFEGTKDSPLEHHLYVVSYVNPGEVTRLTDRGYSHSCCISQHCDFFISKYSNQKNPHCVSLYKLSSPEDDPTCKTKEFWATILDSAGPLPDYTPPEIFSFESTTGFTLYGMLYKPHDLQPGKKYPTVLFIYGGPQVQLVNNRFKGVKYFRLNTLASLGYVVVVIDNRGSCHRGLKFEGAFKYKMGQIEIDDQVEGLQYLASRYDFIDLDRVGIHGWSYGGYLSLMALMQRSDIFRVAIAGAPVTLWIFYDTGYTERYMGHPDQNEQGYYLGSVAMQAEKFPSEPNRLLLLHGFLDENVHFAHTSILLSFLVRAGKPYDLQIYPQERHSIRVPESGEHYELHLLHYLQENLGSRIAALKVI

DPP-9 = DPP-9 (Homo sapiens, UniProt Q86TI2); test: In vitro DPP-9 selectivity assay, fluorescence-based; type: biochemical
Sequence of DPP-9 (Q86TI2 whole entry): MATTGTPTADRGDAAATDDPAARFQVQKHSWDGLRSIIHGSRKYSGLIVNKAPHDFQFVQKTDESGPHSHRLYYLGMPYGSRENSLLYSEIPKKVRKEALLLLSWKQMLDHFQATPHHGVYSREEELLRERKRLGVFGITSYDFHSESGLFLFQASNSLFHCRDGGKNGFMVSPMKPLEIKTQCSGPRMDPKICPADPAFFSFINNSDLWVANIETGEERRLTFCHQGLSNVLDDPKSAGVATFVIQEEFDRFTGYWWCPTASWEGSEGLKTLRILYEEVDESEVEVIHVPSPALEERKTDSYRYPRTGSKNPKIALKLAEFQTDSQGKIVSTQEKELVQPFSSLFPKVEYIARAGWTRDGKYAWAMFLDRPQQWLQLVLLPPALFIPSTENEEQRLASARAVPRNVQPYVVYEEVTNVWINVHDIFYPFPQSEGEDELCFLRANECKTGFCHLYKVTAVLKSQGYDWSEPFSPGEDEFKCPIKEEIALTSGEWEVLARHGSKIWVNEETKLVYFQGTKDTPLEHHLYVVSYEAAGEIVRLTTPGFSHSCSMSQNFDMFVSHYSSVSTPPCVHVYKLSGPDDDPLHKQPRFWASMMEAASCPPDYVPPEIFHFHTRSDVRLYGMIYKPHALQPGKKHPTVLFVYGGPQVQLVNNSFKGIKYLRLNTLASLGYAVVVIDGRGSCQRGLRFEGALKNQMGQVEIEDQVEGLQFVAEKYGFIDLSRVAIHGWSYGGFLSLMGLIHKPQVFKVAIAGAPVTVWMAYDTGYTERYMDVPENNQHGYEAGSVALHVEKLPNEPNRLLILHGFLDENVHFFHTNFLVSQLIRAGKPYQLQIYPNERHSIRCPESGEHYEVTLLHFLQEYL

[2] = test system: normal hTERT-RPE1 cell line; test: Cytotoxicity bioassay; type: cell-based; settings: MTT

folds more potent DPP-4 inhibitory effect than Linagliptin (DPP-4) | IC50 (DPP-4) [nM] | IC50 (DPP-8) [nM] | selectivity towards DPP-4 inhibition over DPP-8/9 (DPP-8; DPP-4 versus DPP-8/9) [folds] | IC50 (DPP-9) [nM] | SMILES | Blood glucose level (1 h) [1] [mg/dL] | Blood glucose level (2 h) [1] [mg/dL] | Blood glucose level (3 h) [1] [mg/dL] | Blood glucose level (6 h) [1] [mg/dL] | DPP-4 suppression activity (in words) (DPP-4) | Inhibition% of normal hTERT-RPE1 cells [2] [%]
 |  |  |  |  | Cn1c(=O)c(=O)n(C)c2cc(S(=O)(=O)NNC(=O)c3ccccc3)ccc21 [Compound 9c, N′-Benzoyl-1,4-dimethyl-2,3-dioxo-1,2,3,4-tetrahydroquinoxaline-6-sulfonohydrazide] | 235.40 ± 3.85 | 120.11 ± 2.35 | 96.68 ± 4.25 | 80.16 ± 5.01 |  | 
 |  |  |  |  | Cn1c(=O)c(=O)n(C)c2cc(S(=O)(=O)NNC(=O)Nc3ccc(Cl)cc3)ccc21 [Compound 10d, N-(4-Chlorophenyl)-2-((1,4-dimethyl-2,3-dioxo-1,2,3,4-tetrahydroquinoxalin-6-yl)sulfonyl)hydrazine-1-carboxamide] |  |  |  |  | inactive; also recorded: completely lost the activity | 
1.2–1.6 folds | 0.617 |  |  |  | Cn1c(=O)c(=O)n(C)c2cc(S(=O)(=O)Nc3ccc(S(N)(=O)=O)cc3)ccc21 [Compound 7a, 1,4-Dimethyl-2,3-dioxo-N-(4-sulfamoylphenyl)-1,2,3,4-tetrahydroquinoxaline-6-sulfonamide] | 251.29 ± 2.80 | 138.16 ± 9.23 | 122.08 ± 3.31 | 99.25 ± 4.35 |  | 
 |  |  |  |  | Cn1c(=O)c(=O)n(C)c2cc(S(=O)(=O)Nc3ccc(F)cc3)ccc21 [Compound 6d, N-(4-Fluorophenyl)-1,4-dimethyl-2,3-dioxo-1,2,3,4-tetrahydroquinoxaline-6-sulfonamide] | 226.33 ± 6.34 | 120.08 ± 4.11 | 99.33 ± 1.29 | 93.33 ± 6.11 |  | 
 |  |  |  |  | Cn1c(=O)c(=O)n(C)c2cc(S(=O)(=O)NNC(=S)NC3CCCCC3)ccc21 [Compound 10f, N-Cyclohexyl-2-((1,4-dimethyl-2,3-dioxo-1,2,3,4-tetrahydroquinoxalin-6-yl)sulfonyl)hydrazine-1-carbothioamide] | 237.33 ± 3.85 | 127.33 ± 4.23 | 100.06 ± 6.29 | 89.66 ± 2.27 |  | 
 |  | > 100000 | > 1000 | > 100000 | CC(=O)NNS(=O)(=O)c1ccc2c(c1)n(C)c(=O)c(=O)n2C [Compound 9a, N′-Acetyl-1,4-dimethyl-2,3-dioxo-1,2,3,4-tetrahydroquinoxaline-6-sulfonohydrazide] | 237.40 ± 3.15 | 115.11 ± 4.25 | 97.12 ± 8.37 | 85.23 ± 1.69 |  | 20
 | 0.724 |  |  |  | Cn1c(=O)c(=O)n(C)c2cc(S(=O)(=O)Nc3ccc(Br)cc3)ccc21 [Compound 6e, N-(4-Bromophenyl)-1,4-dimethyl-2,3-dioxo-1,2,3,4-tetrahydroquinoxaline-6-sulfonamide] | 222.09 ± 4.85 | 125.04 ± 3.26 | 95.28 ± 4.55 | 92.17 ± 8.45 |  | 
 |  |  |  |  | Cn1c(=O)c(=O)n(C)c2cc(S(=O)(=O)NNC(=O)NCc3ccccc3)ccc21 [Compound 10b, N-Benzyl-2-((1,4-dimethyl-2,3-dioxo-1,2,3,4-tetrahydroquinoxalin-6-yl)sulfonyl)hydrazine-1-carboxamide] | 228.71 ± 3.85 | 120.09 ± 3.35 | 90.66 ± 5.35 | 85.66 ± 4.10 |  | 
 |  |  |  |  | Cn1c(=O)c(=O)n(C)c2cc(S(=O)(=O)NNC(=O)CCl)ccc21 [Compound 9b, N′-(2-Chloroacetyl)-1,4-dimethyl-2,3-dioxo-1,2,3,4-tetrahydroquinoxaline-6-sulfono hydrazide] | 223.89 ± 3.85 | 118.12 ± 5.95 | 89.12 ± 4.21 | 85.25 ± 2.12 |  | 
 |  |  |  |  | Cn1c(=O)c(=O)n(C)c2cc(S(=O)(=O)NNC(=O)NC(=O)c3ccccc3)ccc21 [Compound 10c, N-Benzoyl-2-((1,4-dimethyl-2,3-dioxo-1,2,3,4-tetrahydroquinoxalin-6-yl)sulfonyl)hydrazine-1-carboxamide] | 225.65 ± 3.85 | 155.33 ± 2.78 | 137.34 ± 9.48 | 104.08 ± 3.35 |  | 
 |  |  |  |  | Cn1c(=O)c(=O)n(C)c2cc(S(=O)(=O)Nc3nccs3)ccc21 [Compound 6a, 1,4-Dimethyl-2,3-dioxo-N-(thiazol-2-yl)-1,2,3,4-tetrahydroquinoxaline-6-sulfonamide] |  |  |  |  | inactive; also recorded: completely lost | 
 |  |  |  |  | CC#CCn1c(N2CCC[C@@H](N)C2)nc2c1c(=O)n(Cc1nc(C)c3ccccc3n1)c(=O)n2C [Linagliptin, reference compound] | 220.01 ± 3.85 | 120.89 ± 1.76 | 85.11 ± 2.39 | 85.00 ± 5.15 |  | 
 |  |  |  |  | Cn1c(=O)c(=O)n(C)c2cc(S(=O)(=O)Nc3ccc(C(=O)O)cc3)ccc21 [Compound 6c, 4-(1,4-Dimethyl-2,3-dioxo-1,2,3,4-tetrahydroquinoxaline-6-sulfonamido)benzoic acid] | 220.59 ± 5.12 | 125.31 ± 3.47 | 90.68 ± 3.45 | 90.06 ± 7.25 |  | 
 |  |  |  |  | COc1ccc(NC(=S)NNS(=O)(=O)c2ccc3c(c2)n(C)c(=O)c(=O)n3C)cc1 [Compound 10h, 2-((1,4-Dimethyl-2,3-dioxo-1,2,3,4-tetrahydroquinoxalin-6-yl)sulfonyl)-N-(4-methoxyphenyl)hydrazine-1-carbothioamide] |  |  |  |  | inactive; also recorded: completely lost the activity | 
 |  |  |  |  | Cn1c(=O)c(=O)n(C)c2cc(S(=O)(=O)Nc3ccccc3S)ccc21 [Compound 6f, N-(2-Mercaptophenyl)-1,4-dimethyl-2,3-dioxo-1,2,3,4-tetrahydroquinoxaline-6-sulfonamide] | 218.00 ± 4.26 | 118.07 ± 8.21 | 97.09 ± 6.39 | 93.25 ± 7.49 |  | 
 |  |  |  |  | CC(=O)c1ccc(NS(=O)(=O)c2ccc3c(c2)n(C)c(=O)c(=O)n3C)cc1 [Compound 6b, N-(4-Acetylphenyl)-1,4-dimethyl-2,3-dioxo-1,2,3,4-tetrahydroquinoxaline-6-sulfonamide] | 235.64 ± 4.25 | 127.33 ± 7.15 | 95.67 ± 6.21 | 96.24 ± 4.29 |  | 

Source: PMC9043576 (RSC Advances, 2021)
